For orientation: IC50 means the concentration that gives 50% inhibition. As a reminder, the inhibition is the relative decrease from the control value, in per cent.

Results on 10 molecules are retold here after ChEMBL document CHEMBL4808210, “Mapping Chromone-3-Phenylcarboxamide Pharmacophore: Quid Est Veritas?” (J Med Chem, 2021).

In series [1] the target is T1, Amine oxidase [flavin-containing] B (Homo sapiens, UniProt P27338).
T1 sequence (P27338 whole entry): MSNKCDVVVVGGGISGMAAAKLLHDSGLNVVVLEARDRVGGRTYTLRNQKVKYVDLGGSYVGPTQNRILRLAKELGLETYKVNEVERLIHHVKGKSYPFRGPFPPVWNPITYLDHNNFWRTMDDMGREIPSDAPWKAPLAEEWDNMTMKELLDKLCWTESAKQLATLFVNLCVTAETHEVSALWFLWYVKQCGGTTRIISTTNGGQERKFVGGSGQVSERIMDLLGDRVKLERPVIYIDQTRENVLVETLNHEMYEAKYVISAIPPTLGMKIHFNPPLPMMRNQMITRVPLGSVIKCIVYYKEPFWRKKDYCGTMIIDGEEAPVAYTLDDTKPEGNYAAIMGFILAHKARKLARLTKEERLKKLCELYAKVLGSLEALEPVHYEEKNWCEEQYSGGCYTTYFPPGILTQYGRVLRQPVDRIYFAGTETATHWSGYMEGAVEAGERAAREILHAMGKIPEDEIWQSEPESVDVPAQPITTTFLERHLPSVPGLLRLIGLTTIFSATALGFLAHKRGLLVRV
Kind of series: Inhibition of recombinant human MAO-B expressed in baculovirus infected BTI-TN- 5B1-4 insect cells using kynuramine as substrate preincubated for 10 mins in presence of substrate followed by enzyme addition and measured every minute for 30 mins by spectrophotometry analysis. Type of series: cell-based.

For the next series, the species on record is Homo sapiens. In words: Selectivity index, ratio of IC50 for recombinant human MAO-A expressed in baculovirus infected BTI-TN- 5B1-4 insect cells to IC50 for recombinant human MAO-B expressed in baculovirus infected BTI-TN- 5B1-4 insect cells using kynuramine as substrate preincubated for 10 mins in presence of substrate followed by enzyme addition and measured every minute for 30 mins by spectrophotometry analysis. Summed up: (§1)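 Recombinant hMAO-A and hMAO-B were assayed with kynuramine as substrate. Percent inhibition was taken at 10 μM, the highest concentration tested. Where the hMAO-A IC₅₀ was not reached, it was taken as 10 μM.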

A further series concerns the target T2, MAO-A (Homo sapiens, UniProt P21397).
T2 sequence (P21397 whole entry): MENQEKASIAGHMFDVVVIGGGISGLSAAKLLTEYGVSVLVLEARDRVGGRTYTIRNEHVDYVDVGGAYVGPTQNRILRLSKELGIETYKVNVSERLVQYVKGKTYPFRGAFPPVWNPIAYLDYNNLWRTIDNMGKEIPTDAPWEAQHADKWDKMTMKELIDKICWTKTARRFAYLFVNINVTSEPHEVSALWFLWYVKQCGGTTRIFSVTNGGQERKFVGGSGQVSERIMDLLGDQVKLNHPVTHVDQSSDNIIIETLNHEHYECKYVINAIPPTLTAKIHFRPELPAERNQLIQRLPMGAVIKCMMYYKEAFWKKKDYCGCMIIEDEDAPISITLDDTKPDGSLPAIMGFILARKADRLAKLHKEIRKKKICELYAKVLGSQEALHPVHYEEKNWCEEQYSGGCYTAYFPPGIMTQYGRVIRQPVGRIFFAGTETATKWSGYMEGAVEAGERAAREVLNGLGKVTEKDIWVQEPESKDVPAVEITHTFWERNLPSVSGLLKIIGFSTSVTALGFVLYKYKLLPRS
Kind of series: Inhibition of recombinant human MAO-A expressed in baculovirus infected BTI-TN- 5B1-4 insect cells at 10 uM using kynuramine as substrate preincubated for 10 mins in presence of substrate followed by enzyme addition and measured every minute for 30 mins by spectrophotometry analysis relative to control. Particulars: probe kynuramine, time 40 min. Summed up:
as §1

The test system of a further series is Caco-2. In words: Cytotoxicity against human Caco-2 cells assessed as effect on cell viability at 1 to 10 uM measured after 24 hrs by MTT assay. Type of series: cell-based. As to conditions: caco-2, 24 h, dose 1-10 µM. Summed up: (§2)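 Caco-2 cells, and SH-SY5Y cells first differentiated toward a dopaminergic-like phenotype, were treated for 24 h with compounds at 1 and 10 μM. Metabolic activity was read as MTT reduction to formazan, relative to untreated cells. Mean ± SEM of at least three independent experiments, each in triplicate.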
(In general: Tetrazolium dyes change colour on reduction, which living cells bring about.)

Series [2] relates to SH-SY5Y. In words: Cytotoxicity against human SH-SY5Y cells assessed as effect on NR uptake at 1 to 10 uM measured after 24 hrs by neutral red uptake assay. Format: cell-based. Particulars: dose 1-10 µM. In outline:
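Differentiated SH-SY5Y cells were exposed to compounds at 1 and 10 μM for 24 h. Lysosomal activity was read as neutral red dye uptake and compared with untreated cells. Mean ± SEM of at least three independent experiments run in triplicate.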

Series [3] has as its system SH-SY5Y. Kind of series: Cytotoxicity against human SH-SY5Y cells assessed as reduction in cell viability at 10 uM measured after 24 hrs by MTT assay relative to control. Format: cell-based. Summed up:
as §2

Series [4] can be described thus: Solubility of the compound in phosphate buffer at > 10 uM. Format: physicochemical.
For series [5], the system named is HEK293. Kind of series: Cytotoxicity against HEK293 cells incubated for 24 to 48 hrs by Celltiter-Glo assay. Type of series: cell-based, Homo sapiens. Background: In ATP-based viability assays light output follows the ATP content of the culture.
The target in series [6] is ATP-dependent translocase ABCB1 (Homo sapiens, UniProt P08183). In words: Modulation of P-gp-mediated Rhodamine-123 efflux in human Caco-2 cells assessed as Rhodamine-123 accumulation at 10 uM pretreated for 30 mins in presence or absence of Zos followed by Rho-123 addition and measured after 90 mins by fluorescence spectroscopy. Format: cell-based. Particulars: caco-2, 2 h, time 120 min. Summed up:
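Caco-2 cells were exposed to compounds at 10 μM during incubation with the P-gp substrate rhodamine 123 (5 μM). Zosuquidar served as the specific P-gp inhibitor. Cellular rhodamine 123 was read by fluorescence spectroscopy. Mean ± SEM of at least three independent experiments in triplicate.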
On the technique in general: Passage across Caco-2 layers is used to estimate intestinal permeability.

Series [7] relates to HUVEC. Kind of series: Cytotoxicity against HUVEC cells incubated for 24 to 48 hrs by Celltiter-Glo assay. Type of series: cell-based, Homo sapiens. Particulars: huvec.
A further series concerns the target hERG (Homo sapiens, UniProt Q12809). Kind of series: Inhibition of human ERG at 10 uM incubated for 2 hrs by fluorescence polarization assay relative to control. Summed up: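 hERG binding was measured by fluorescence polarization, using a homogenized membrane preparation containing hERG plus a fluorescent tracer. A drop in FP signal from tracer displacement was read as inhibition. Compounds were tested at 10 μM.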

The subject of series [8] is SH-SY5Y. In words: Protection against iron(III)-induced damage in human SH-SY5Y cells assessed as increase in lysosomal activity at 1 to 10 uM pretreated for 30 mins followed by iron(III) treatment at 1000 uM after 24 hrs by NR uptake assay. Type of series: functional, cell-based. Particulars: dose 1-10 µM, time 24.5 hrs. In outline:
(§3)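 Differentiated SH-SY5Y cells were pretreated with compounds at 1 or 10 μM for 30 min, then exposed to iron(III) at 1000 or 1500 μM for 24 h. Viability was read by neutral red uptake. Mean ± SD of three independent experiments, two-way ANOVA.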

Series [9] concerns HUVEC. In words: Cytotoxicity against HUVEC cells at 10 uM incubated for 24 to 48 hrs by Celltiter-Glo assay relative to control. Type of series: cell-based. Particulars: human, time 24-48 hrs. In outline:
(§4)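 Cells (HEK-293, HUVEC, MCF-7) exposed to test compounds at 10 μM for 24 h; cytotoxicity read in triplicate with a luminescence kit measuring intracellular ATP levels.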

Series [10] deals with SH-SY5Y. In words: Protection against iron(III)-induced damage in human SH-SY5Y cells assessed as increase in lysosomal activity at 1 to 10 uM pretreated for 30 mins followed by iron(III) treatment at 1500 uM after 24 hrs by NR uptake assay. As to conditions: dose 1-10 µM, time 24.5 hrs. Format: functional, cell-based. In outline: as §3
In series [11] the test system is HEK293. In words: Cytotoxicity against HEK293 cells at 10 uM incubated for 24 to 48 hrs by Celltiter-Glo assay relative to control. As to conditions: human, hek293, 10 µM, time 24-48 hrs. Format: cell-based. Summed up: as §4
Series [12] concerns MCF7. Kind of series: Cytotoxicity against human MCF7 cells incubated for 24 to 48 hrs by Celltiter-Glo assay. Format: cell-based.
Series [13] deals with MCF7. In words: Cytotoxicity against human MCF7 cells at 10 uM incubated for 24 to 48 hrs by Celltiter-Glo assay relative to control. Particulars: mcf7, 10 µM, time 24-48 hrs. Format: cell-based. In outline: as §4
Series [14] addresses T1, Amine oxidase [flavin-containing] B. In words: Time dependent inhibition of recombinant human MAO-B expressed in baculovirus infected BTI-TN- 5B1-4 insect cells assessed as increase in enzyme activity at IC80 measured after 120 mins. As to conditions: bti-tn-5b1-4, 2 h.
The target is the same in series [15]. Kind of series: Inhibition of recombinant human MAO-B expressed in baculovirus infected BTI-TN- 5B1-4 insect cells at 10 uM using kynuramine as substrate preincubated for 10 mins in presence of substrate followed by enzyme addition and measured every minute for 30 mins by spectrophotometry analysis relative to control. Particulars: BTI-TN-5B1-4, human, 0.5 h, time 40 min. Summed up: as §1

Activity calls are given as the source filed them. No cut-off for these calls is given here.

Chain of ATP-dependent translocase ABCB1 (P08183 whole entry): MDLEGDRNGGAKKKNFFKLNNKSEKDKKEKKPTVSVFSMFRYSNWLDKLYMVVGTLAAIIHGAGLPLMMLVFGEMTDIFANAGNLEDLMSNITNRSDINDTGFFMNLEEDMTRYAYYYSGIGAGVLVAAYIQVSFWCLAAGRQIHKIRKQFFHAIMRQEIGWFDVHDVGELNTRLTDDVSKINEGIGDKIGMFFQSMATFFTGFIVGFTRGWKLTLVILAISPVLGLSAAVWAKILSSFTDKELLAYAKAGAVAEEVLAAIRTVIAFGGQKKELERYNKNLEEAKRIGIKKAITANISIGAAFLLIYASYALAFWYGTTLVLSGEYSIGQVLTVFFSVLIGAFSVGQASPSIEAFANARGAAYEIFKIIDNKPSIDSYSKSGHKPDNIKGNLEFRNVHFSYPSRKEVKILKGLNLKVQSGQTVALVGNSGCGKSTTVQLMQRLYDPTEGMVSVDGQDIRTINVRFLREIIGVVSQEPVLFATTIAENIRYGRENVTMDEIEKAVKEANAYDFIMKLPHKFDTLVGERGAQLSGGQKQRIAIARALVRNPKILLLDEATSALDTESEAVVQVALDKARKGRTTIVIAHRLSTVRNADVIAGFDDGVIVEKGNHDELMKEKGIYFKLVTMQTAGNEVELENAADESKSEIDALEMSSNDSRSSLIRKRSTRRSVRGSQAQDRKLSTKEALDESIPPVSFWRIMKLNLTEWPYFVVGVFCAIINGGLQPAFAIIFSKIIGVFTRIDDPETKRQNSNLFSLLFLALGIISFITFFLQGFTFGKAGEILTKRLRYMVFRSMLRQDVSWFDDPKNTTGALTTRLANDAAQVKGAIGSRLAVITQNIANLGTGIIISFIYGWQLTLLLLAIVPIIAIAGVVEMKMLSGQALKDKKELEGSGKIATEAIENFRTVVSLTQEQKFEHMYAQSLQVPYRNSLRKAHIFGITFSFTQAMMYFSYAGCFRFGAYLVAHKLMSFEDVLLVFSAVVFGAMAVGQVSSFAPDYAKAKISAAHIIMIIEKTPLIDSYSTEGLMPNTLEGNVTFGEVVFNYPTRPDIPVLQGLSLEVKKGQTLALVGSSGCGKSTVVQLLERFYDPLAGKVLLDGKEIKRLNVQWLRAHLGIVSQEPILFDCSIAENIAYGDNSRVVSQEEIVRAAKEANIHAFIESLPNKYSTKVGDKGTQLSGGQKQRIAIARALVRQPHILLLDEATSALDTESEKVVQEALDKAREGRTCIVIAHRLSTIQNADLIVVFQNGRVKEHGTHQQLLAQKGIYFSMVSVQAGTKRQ
Chain of hERG (Q12809 whole entry): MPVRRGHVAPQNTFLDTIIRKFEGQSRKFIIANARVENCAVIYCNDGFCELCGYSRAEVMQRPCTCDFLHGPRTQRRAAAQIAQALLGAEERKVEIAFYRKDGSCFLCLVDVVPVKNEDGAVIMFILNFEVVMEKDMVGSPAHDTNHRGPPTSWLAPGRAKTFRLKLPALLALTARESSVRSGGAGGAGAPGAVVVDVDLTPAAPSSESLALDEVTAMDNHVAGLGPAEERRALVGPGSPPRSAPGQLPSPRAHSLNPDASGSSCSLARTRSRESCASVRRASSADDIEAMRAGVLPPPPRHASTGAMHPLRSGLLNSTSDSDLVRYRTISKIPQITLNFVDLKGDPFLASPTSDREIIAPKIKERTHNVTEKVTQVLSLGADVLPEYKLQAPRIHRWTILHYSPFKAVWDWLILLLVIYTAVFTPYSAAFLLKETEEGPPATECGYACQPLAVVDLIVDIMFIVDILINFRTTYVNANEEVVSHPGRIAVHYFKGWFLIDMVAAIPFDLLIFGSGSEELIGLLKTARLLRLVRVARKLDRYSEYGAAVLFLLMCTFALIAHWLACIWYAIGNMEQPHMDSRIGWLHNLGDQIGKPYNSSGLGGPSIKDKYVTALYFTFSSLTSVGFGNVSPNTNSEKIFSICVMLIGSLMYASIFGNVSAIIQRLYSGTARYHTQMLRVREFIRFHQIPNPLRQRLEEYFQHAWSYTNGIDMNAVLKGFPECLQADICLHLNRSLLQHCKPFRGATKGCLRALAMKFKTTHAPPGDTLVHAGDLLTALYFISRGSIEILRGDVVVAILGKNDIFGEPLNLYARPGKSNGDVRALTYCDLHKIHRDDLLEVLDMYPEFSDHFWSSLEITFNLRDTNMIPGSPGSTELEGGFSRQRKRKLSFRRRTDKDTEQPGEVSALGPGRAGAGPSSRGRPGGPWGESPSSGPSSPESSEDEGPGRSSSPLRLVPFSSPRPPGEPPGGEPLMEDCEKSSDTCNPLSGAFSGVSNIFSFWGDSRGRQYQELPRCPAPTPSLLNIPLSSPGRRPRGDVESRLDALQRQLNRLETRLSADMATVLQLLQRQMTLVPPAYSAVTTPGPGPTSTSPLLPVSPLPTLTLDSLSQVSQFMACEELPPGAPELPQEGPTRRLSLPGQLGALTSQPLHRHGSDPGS

Consider `Cc1ccc(NC(=O)C2COc3ccccc3C2)cc1C` (stereo not given), for which the IC50 in series [1] amounted to 1780 nM. Moreover, the Ratio IC50 in the series filed under Homo sapiens was above 5.62. Also, the inhibition at 0.5 h, 10 µM at MAO-A came out at 19.6%.
For `O=C(Nc1ccc(Cl)c(Cl)c1)C1COc2ccccc2C1` (stereo not given), the IC50 in series [1] amounted to 78.8 nM. Besides, in the series listed under Homo sapiens, the Ratio IC50 is above 127. Moreover, the Activity entry with Caco-2 and with SH-SY5Y [2] was “Non-Toxic” in each case. The inhibition at 0.5 h, 10 µM on MAO-A is 16.4%.
Consider `Cc1ccc(NC(=O)c2cc3ccccc3oc2=O)cc1C`, for which the Activity entry is given as “Non-Toxic” in the series with Caco-2, “Non-Toxic” in the series on SH-SY5Y [2] and below 85% with SH-SY5Y [3]. Moreover, the inhibition at 0.5 h, 10 µM at MAO-A came out at 26.8%.
Turning to `O=C(Nc1ccc(Cl)c(Cl)c1)c1cc2ccccc2[nH]c1=O`, the solubility result in [4] is listed as “Insoluble”.
As for `Cc1ccc(NC(=O)c2coc3ccccc3c2=O)cc1C`, the IC50 entry in the series with HEK293 [5], with HUVEC [7] and with MCF7 [12] was “Not Active” each time. In addition, the Activity entry is “Not Active” in series [6]; “Non-Toxic” in the series with Caco-2; “Non-Toxic” in the series on SH-SY5Y [2]; below 10% in the series with HUVEC [9]; below 10% in the series with HEK293 [11]; below 85% in the series on SH-SY5Y [3]. The molecule also showed an Activity in the series with MCF7 [13] below 10%. Besides, the inhibition at 2 h, 10 µM against hERG is below 10%. Also, the outcome in the series with SH-SY5Y [8] and in the series on SH-SY5Y [10] was inactive.
With `COc1ccc(NC(=O)C2=Cc3ccccc3OC2)cc1OC`, the IC50 in series [1] came to 2870 nM. Besides, the Ratio IC50 in the series filed under Homo sapiens is above 3.48. Also, the inhibition at 0.5 h, 10 µM at MAO-A was 20.2%.
`Cn1c(=O)c(C(=O)Nc2ccc(Cl)c(Cl)c2)cc2ccccc21`: the solubility entry in [4] is on record as “Insoluble”.
On the same count and under the same terms, the entry for `COc1ccc(NC(=O)c2cc3ccccc3oc2=O)cc1OC` is “Insoluble”.
In the case of `C[C@H](NCc1ccc(OCc2cccc(F)c2)cc1)C(N)=O` [SAFINAMIDE], in [14], the TDI entry is “Active”. Moreover, at MAO-A, the inhibition at 0.5 h, 10 µM came to 30.5%.
For the molecule `Cc1ccc(NC(=O)c2cc3ccccc3[nH]c2=O)cc1C`, the inhibition at 0.5 h, 10 µM on MAO-A came to 1.32%. The inhibition at 10 µM in [15] was determined as 8.1%.
